B1: Osa-1-4 twister ribozyme (parent)
chain: CCGCCUAACACUGCCAAUGCCGGUCCCAAGCCCGGAUAAAAGUGGAGGGGGCGG

Variants of: B1
Assay: self-cleavage, relative activity (ratio to wild type); higher = more cleavage; co-transcriptional
Summary of the method: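 A DNA template for a 54-nucleotide Oryza sativa twister ribozyme was synthesised with 97 % wild-type base and 1 % of each other base at the 48 positions downstream of the cleavage site. It was transcribed in vitro for 2 h at 37 °C, allowing co-transcriptional self-cleavage, then reverse-transcribed with a template-switching oligonucleotide, PCR-amplified and deep-sequenced. Cleavage status was scored from reads with or without upstream sequence. Relative activity is fraction cleaved normalised to wild type.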

Point of comparison: A38U G42U, self-cleavage 0.08. Against it:
- A38C C33U — higher, 0.79
- A38C C33A — higher, 0.1
- A38C C33G — lower, 0.05
- A38U C33G — lower, 0.05
- A38U C33U — higher, 0.79
- A38U C33A — higher, 0.1
- A38U C25A — lower, 0.07
- A38U C25U — higher, 0.9
- A38U C25G — higher, 0.09
- A38G G44A — higher, 0.93
- A38G G44C — higher, 0.98
- A38G G44U — higher, 0.95
- A38G A41C — higher, 0.98
- A38G A41U — higher, 1.01
- A38G A41G — higher, 0.75
- A38G C33U — higher, 0.78
- A38G C33A — higher, 0.11
- A38G C33G — lower, 0.07
- A38C U37G — higher, 0.99
- A38C U37C — higher, 1
- A38C U37A — higher, 1.05
- A38G A40G — higher, 0.6
- A38G A40C — lower, 0.07
- A38G A40U — higher, 0.32
- A38C U12A — higher, 0.92
- A38C U12C — higher, 0.38
- A38C U12G — higher, 0.29
- A38U C9A — higher, 0.42
- A38U C9U — higher, 0.74
- A38U C9G — higher, 0.84
- A38G A8G — higher, 0.55
- A38G A8U — higher, 0.27
- A38G A8C — lower, 0.07
- A38U G49C — lower, 0.05
- A38U G49U — higher, 0.09
- A38U G49A — higher, 0.12
- A38G C27A — higher, 0.16
- A38G C27G — higher, 0.09
- A38G C27U — higher, 0.18
- A38U A46C — lower, 0.06
- A38U A46U — lower, 0.07
- A38U A46G — lower, 0.05
- A38U G45U — higher, 0.09
- A38U G45A — higher, 0.23
- A38U G45C — lower, 0.06
- A38C G44U — higher, 0.93
- A38C G44A — higher, 0.99
- A38C G44C — higher, 0.97
- A38C C52U — higher, 1.03
- A38C C52G — higher, 1.03
- A38C C52A — higher, 1
- A38C G50C — higher, 1.01
- A38C G50U — higher, 1.04
- A38C G50A — higher, 0.75
- A38G C25G — higher, 0.11
- A38G C25A — higher, 0.09
- A38G C25U — higher, 0.78
- A38U A7C — lower, 0.05
- A38U A7U — higher, 0.12
- A38U A7G — higher, 0.24
- A38U U43C — higher, 0.39
- A38U U43A — higher, 0.95
- A38U U43G — higher, 0.47
- A38U C20A — higher, 0.82
- A38U C20U — higher, 0.98
- A38U C20G — higher, 0.15
- A38G A39U — higher, 0.98
- A38G A39G — higher, 0.4
- A38G A39C — higher, 0.97
- A38C C27G — lower, 0.06
- A38C C27A — higher, 0.18
- A38C C27U — higher, 0.18
- A38C G53A — higher, 0.84
- A38C G53U — higher, 0.24
- A38C G53C — the same, 0.08
- A38G C14U — higher, 0.13
- A38G C14G — higher, 0.13
- A38G C14A — lower, 0.07
- A38G G19C — lower, 0.06
- A38G G19U — higher, 0.14
- A38G G19A — higher, 0.46
- A38U U18A — higher, 0.92
- A38U U18C — higher, 0.93
- A38U U18G — higher, 0.85
- A38U G30U — lower, 0.04
- A38U G30A — lower, 0.04
- A38U G30C — lower, 0.04
- A38G A46U — lower, 0.07
- A38G A46G — the same, 0.08
- A38G A46C — the same, 0.08
- A38U C14U — higher, 0.22
- A38U C14G — higher, 0.11
- A38U C14A — lower, 0.07
- A38G C31U — higher, 0.73
- A38G C31G — higher, 0.13
- A38G C31A — lower, 0.03
- A38U A41C — higher, 0.89
- A38U A41G — higher, 0.64
- A38U A41U — higher, 0.98
- A38C U18C — higher, 0.99
- A38C U18A — higher, 0.98
- A38C U18G — higher, 0.81
- A38U G53A — higher, 0.81
- A38U G53C — higher, 0.09
- A38U G53U — higher, 0.27
- A38G G49A — higher, 0.13
- A38G G49U — higher, 0.13
- A38G G49C — the same, 0.08
- A38U G50U — higher, 1.01
- A38U G50A — higher, 0.64
- A38U G50C — higher, 0.99
- A38C G19A — higher, 0.64
- A38C G19C — lower, 0.07
- A38C G19U — higher, 0.33
- A38C C26U — higher, 0.94
- A38C C26G — the same, 0.08
- A38U G34U — higher, 0.77
- A38U G34A — higher, 0.78
- A38U G34C — higher, 0.5
- A38G G42U — higher, 0.12
- A38G G42C — higher, 0.23
- A38G G42A — higher, 0.7
- A38G G45C — lower, 0.07
- A38G G45A — higher, 0.26
- A38G G45U — higher, 0.09
- A38U G13C — lower, 0.03
- A38U G13A — higher, 0.11
- A38U G13U — lower, 0.03
- A38G C21G — the same, 0.08
- A38G C21U — higher, 1.01
- A38G C21A — higher, 0.78
- A38C C31U — higher, 0.89
- A38C C31G — higher, 0.09
- A38C C31A — lower, 0.04
- A38U G42A — higher, 0.6
- A38U G42C — higher, 0.17
- A38G G53U — higher, 0.31
- A38G G53C — higher, 0.09
- A38G G53A — higher, 0.8
- A38G G34A — higher, 0.84
- A38G G34U — higher, 0.74
- A38G G34C — higher, 0.59
- A38G C52A — higher, 1.02
- A38G C52G — higher, 0.96
- A38G C52U — higher, 0.95
- A38G A7G — higher, 0.31
- A38G A7C — lower, 0.06
- A38G A7U — the same, 0.08
- A38U A8U — higher, 0.25
- A38U A8C — higher, 0.09
- A38U A8G — higher, 0.52
- A38C G13U — lower, 0.03
- A38C G13C — lower, 0.03
- A38C G13A — lower, 0.07
- A38C G35A — higher, 0.84
- A38C G35U — higher, 0.86
- A38C G35C — higher, 0.36
- A38U G51U — higher, 0.32
- A38U G51A — higher, 0.63
- A38U G51C — higher, 0.09
- A38U U24C — higher, 0.25
- A38U U24A — higher, 0.14
- A38U U24G — lower, 0.03
- A38G C11G — higher, 0.68
- A38G C11U — higher, 0.94
- A38G C11A — higher, 0.8

From the RNAGym collection of RNA variant scans (doi:10.1002/anie.201605470)
